Assay results published in ChEMBL document CHEMBL4406880, “Design, synthesis, and bioactivity of dihydropyrimidine derivatives as kinesin spindle protein inhibitors” (Bioorg Med Chem, 2019).

Assays:
Type in all cases: functional
[1] = tested on: SK-MEL-28; assay: Growth inhibition of human SK-MEL-28 cells assessed as cell viability at 0.1 uM incubated for 48 hrs by sulforhodamine B assay; details: SK-MEL-28, 48 h, read-out: Activity
[2] = tested on: SR; assay: Growth inhibition of human SR cells assessed as cell viability at 0.1 uM incubated for 48 hrs by sulforhodamine B assay; details: read-out: Activity
[3] = tested on: EKVX; assay: Growth inhibition of human EKVX cells assessed as cell viability at 100 uM incubated for 48 hrs by sulforhodamine B assay; details: read-out: Activity
[4] = tested on: HCT-116; assay: Growth inhibition of human HCT116 cells assessed as cell viability at 0.001 uM incubated for 48 hrs by sulforhodamine B assay relative to control; details: HCT-116, 48 h, read-out: Activity
[5] = tested on: KM12; assay: Growth inhibition of human KM12 cells incubated for 48 hrs by sulforhodamine B assay; details: KM12, 48 h
How it was run: (§1)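 NCI-60 five-dose SRB assay in RPMI 1640 with 5% FBS, 37 °C, 5% CO2. Compound given at five tenfold dilutions, 0.01–100 µM, for 48 h. Adherent cells fixed with TCA, suspension cells with 16% final TCA. Bound SRB read at 515 nm and growth calculated against time-zero and untreated controls. GI50 taken from dose–response curves as the concentration giving a 50% decrease in net cell growth.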

[6] = tested on: CAKI-1; assay: Growth inhibition of human Caki1 cells assessed as cell viability at 0.1 uM incubated for 48 hrs by sulforhodamine B assay; details: CAKI-1, 48 h, read-out: Activity
[7] = tested on: UACC-257; assay: Growth inhibition of human UACC257 cells assessed as cell viability at 1 uM incubated for 48 hrs by sulforhodamine B assay; details: UACC-257, 48 h, read-out: Activity
[8] = tested on: NCI-H460; assay: Growth inhibition of human NCI-H460 cells incubated for 48 hrs by sulforhodamine B assay; details: NCI-H460, 48 h; how it was run: as §1
[9] = tested on: SNB-75; assay: Induction of apoptosis in human SNB75 cells assessed as early apoptotic cells at 2 uM incubated for 24 hrs by annexin V FITC and propidium iodide based flow cytometry (reference value: 0.82 %)
[10] = tested on: CCRF-CEM; assay: Growth inhibition of human CCRF-CEM cells assessed as cell viability at 0.001 uM incubated for 48 hrs by sulforhodamine B assay relative to control; details: read-out: Activity
[11] = tested on: UACC-62; assay: Growth inhibition of human UACC62 cells incubated for 48 hrs by sulforhodamine B assay; details: UACC-62, 48 h
How it was run: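 NCI-60 five-dose SRB assay. Cells were exposed for 48 h to tenfold dilutions of 0.01, 0.1, 1, 10 and 100 µM, in RPMI 1640 with 5% FBS. Plates fixed with TCA at the time of drug addition served as the time-zero reference. GI50 is the concentration giving a 50% reduction in net growth. TGI is total growth inhibition. LC50 is a net 50% loss of the initial cells.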

[12] = tested on: COLO 205; assay: Growth inhibition of human COLO205 cells assessed as cell viability at 1 uM incubated for 48 hrs by sulforhodamine B assay; details: COLO 205, 48 h, read-out: Activity
[13] = tested on: IGROV-1; assay: Growth inhibition of human IGROV1 cells assessed as cell viability at 1 uM incubated for 48 hrs by sulforhodamine B assay; details: IGROV-1, 48 h, read-out: Activity
[14] = tested on: NCI-H322M; assay: Growth inhibition of human NCI-H322M cells assessed as cell viability at 0.001 uM incubated for 48 hrs by sulforhodamine B assay relative to control; details: read-out: Activity
[15] = tested on: RXF 393; assay: Growth inhibition of human RXF393 cells assessed as cell viability at 0.1 uM incubated for 48 hrs by sulforhodamine B assay; details: RXF 393, 48 h, read-out: Activity
[16] = tested on: CAKI-1; assay: Growth inhibition of human Caki1 cells assessed as cell viability at 0.001 uM incubated for 48 hrs by sulforhodamine B assay relative to control; details: CAKI-1, 48 h, read-out: Activity
[17] = tested on: OVCAR-5; assay: Growth inhibition of human OVCAR5 cells assessed as cell viability at 0.1 uM incubated for 48 hrs by sulforhodamine B assay; details: OVCAR-5, 48 h, read-out: Activity
[18] = tested on: HOP-62; assay: Growth inhibition of human HOP62 cells assessed as cell viability at 100 uM incubated for 48 hrs by sulforhodamine B assay; details: HOP-62, 48 h, read-out: Activity
[19] = tested on: A498; assay: Growth inhibition of human A498 cells assessed as cell viability at 0.1 uM incubated for 48 hrs by sulforhodamine B assay; details: A498, 48 h, read-out: Activity
How it was run: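 NCI-60 five-dose mode: five tenfold dilutions (0.01, 0.1, 1, 10, 100 µM) are applied for 48 h to cells in RPMI 1640 with 5% FBS at 37 °C. Endpoint is TCA fixation with sulforhodamine B read at 515 nm. % growth comes from the 0 h and control absorbances. GI50 is the concentration giving a 50% reduction in net cell growth.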

[20] = tested on: U-251; assay: Growth inhibition of human U251 cells assessed as cell viability at 0.1 uM incubated for 48 hrs by sulforhodamine B assay; details: U-251, 48 h, read-out: Activity
[21] = tested on: HOP-92; assay: Growth inhibition of human HOP92 cells assessed as cell viability at 1 uM incubated for 48 hrs by sulforhodamine B assay; details: HOP-92, 48 h, read-out: Activity
[22] = tested on: TK-10; assay: Growth inhibition of human TK10 cells assessed as cell viability at 100 uM incubated for 48 hrs by sulforhodamine B assay; details: TK-10, 48 h, read-out: Activity
[23] = tested on: NCI-H226; assay: Growth inhibition of human NCI-H226 cells assessed as cell viability at 0.001 uM incubated for 48 hrs by sulforhodamine B assay relative to control; details: NCI-H226, 48 h, read-out: Activity
[24] = tested on: NCI-H226; assay: Growth inhibition of human NCI-H226 cells assessed as cell viability at 0.1 uM incubated for 48 hrs by sulforhodamine B assay; details: NCI-H226, 48 h, read-out: Activity
[25] = read-out: LC50 (the source's name)
[26] = read-out: pLC50 (the source's name) (converted)

CC1=C(C(=O)OCc2ccccc2)C(c2ccc3c(c2)OCO3)n2c(nc3ccccc32)N1 (racemic)
viability at 0.1 µM [1]: 93% | viability at 0.1 µM [2]: 75% | viability at 100 µM [3]: 29% | viability at 0.001 µM [4]: 96% | GI50 ([5]; read-out: GI50): 0.34 µM | LC50 ([5]; read-out: LC50): > 100 µM | TGI ([5]; read-out: TGI): > 100 µM | GI50 ([5]; read-out: pGI50 (converted)): 0.339 µM | LC50 ([5]; read-out: pLC50 (converted)): > 100 µM | TGI ([5]; read-out: pTGI): > 100 µM | viability at 0.1 µM [6]: 74% | viability at 1 µM [7]: 50% | GI50 ([8]; read-out: GI50): 0.36 µM | CC50 [8, 25]: > 100 µM | TGI ([8]; read-out: TGI): > 100 µM | GI50 ([8]; read-out: pGI50 (converted)): 0.363 µM | CC50 [8, 26]: > 100 µM | TGI ([8]; read-out: pTGI): > 100 µM | Activity [9]: 7.65% | viability at 0.001 µM [10]: 101% | GI50 ([11]; read-out: GI50): 0.38 µM | CC50 [11, 25]: > 100 µM | TGI ([11]; read-out: TGI): > 100 µM | GI50 ([11]; read-out: pGI50 (converted)): 0.38 µM | CC50 [11, 26]: > 100 µM | TGI ([11]; read-out: pTGI): > 100 µM | viability at 1 µM [12]: 28% | viability at 1 µM [13]: 39% | viability at 0.001 µM [14]: 96% | viability at 0.1 µM [15]: 90% | viability at 0.001 µM [16]: 83% | viability at 0.1 µM [17]: 100% | viability at 100 µM [18]: 31% | viability at 0.1 µM [19]: 95% | viability at 0.1 µM [20]: 96% | viability at 1 µM [21]: 41% | viability at 100 µM [22]: 68% | viability at 0.001 µM [23]: 93% | viability at 0.1 µM [24]: 97%
